Experimental data: ChEMBL document CHEMBL1130209, “A novel series of 2,5-substituted tryptamine derivatives as vascular 5HT1B/1D receptor antagonists” (J Med Chem, 1997)
The source made the active and inactive calls. The rule behind the calls is not given here.

How the values were obtained:
Type in all cases: tissue-based
Conditions in all cases: Oryctolagus cuniculus, target entry is the homologue from another species
[1] = molecular target: 5-hydroxytryptamine receptor 2A (Homo sapiens) (UniProt P28223); test: Dissociation equilibrium constant against the vascular 5-hydroxytryptamine 2A receptor in the rabbit […] aorta
[2] = molecular target: 5-hydroxytryptamine receptor 1B (Homo sapiens) (UniProt P28222); test: Dissociation equilibrium constant against the vascular 5-hydroxytryptamine 1B like receptor in the rabbit saphenous vein
How it was run: (§1)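 Saphenous vein rings (4–5 mm) from male New Zealand white rabbits, killed with pentobarbitone 80 mg/kg iv and exsanguination, mounted on tungsten wires. Phenoxybenzamine 0.3 μM for 30 min, washed out, 1 μM 5HT viability check. Cumulative 5HT curve, then after 60 min recovery a test compound curve. Non-agonists tested as 5HT antagonists, giving apparent pKB.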

[3] = molecular target: 5-hydroxytryptamine receptor 1B (Homo sapiens) (UniProt P28222); test: The dissociation equilibrium constant (pKB=-log KB) of compound was determined against the vascular 5-hydroxytryptamine 1B like receptor in the rabbit saphenous vein(RbSV); NS=non surmountable; how it was run: as §1

5-hydroxytryptamine receptor 1B (Homo sapiens), sequence (P28222 whole entry): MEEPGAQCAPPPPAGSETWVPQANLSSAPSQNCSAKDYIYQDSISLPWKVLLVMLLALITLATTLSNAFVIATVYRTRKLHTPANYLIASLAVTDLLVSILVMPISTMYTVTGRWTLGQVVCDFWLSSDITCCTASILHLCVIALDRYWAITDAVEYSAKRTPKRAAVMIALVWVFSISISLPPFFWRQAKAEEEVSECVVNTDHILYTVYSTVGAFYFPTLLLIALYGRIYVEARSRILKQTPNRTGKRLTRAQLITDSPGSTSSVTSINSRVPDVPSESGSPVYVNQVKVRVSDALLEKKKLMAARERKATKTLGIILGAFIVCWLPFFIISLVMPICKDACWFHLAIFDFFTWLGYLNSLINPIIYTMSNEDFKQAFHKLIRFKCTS
5-hydroxytryptamine receptor 2A (Homo sapiens), sequence (P28223 whole entry): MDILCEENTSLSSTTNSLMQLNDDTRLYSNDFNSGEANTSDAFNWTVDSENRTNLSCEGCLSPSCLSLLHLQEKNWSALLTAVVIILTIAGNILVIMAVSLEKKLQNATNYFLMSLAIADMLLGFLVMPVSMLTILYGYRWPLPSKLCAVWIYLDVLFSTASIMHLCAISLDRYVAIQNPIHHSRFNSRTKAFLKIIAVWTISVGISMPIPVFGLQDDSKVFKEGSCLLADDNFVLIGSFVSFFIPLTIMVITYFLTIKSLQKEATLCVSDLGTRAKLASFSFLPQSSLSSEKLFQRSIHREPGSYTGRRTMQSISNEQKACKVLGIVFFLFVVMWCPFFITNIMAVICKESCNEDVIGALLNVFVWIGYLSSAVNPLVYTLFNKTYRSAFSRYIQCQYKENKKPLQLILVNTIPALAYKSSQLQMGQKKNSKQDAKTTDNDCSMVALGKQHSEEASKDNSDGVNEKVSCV

SMILES | pKB [1] | pKB [2] | pKB [3]
CCOC(=O)c1[nH]c2ccc(CN3C(=O)NC(C)(C)C3=O)cc2c1CCN(C)C | 5.52 | 6.54 | 
CCOC(=O)c1[nH]c2ccc(CCC3COC(=O)N3)cc2c1CCN(C)C (stereo unspecified) | 6.76 | 7.21 | 
CC(C)OC(=O)c1[nH]c2ccc(CCN3C(=O)NC(C)(C)C3=O)cc2c1C1=CCN(C)CC1 | < 5 | 6.34 | 
CN(C)CCc1c(C(=O)O)[nH]c2ccc(CCN3C(=O)CNC3=O)cc12 | < 5 | 6.17 | 
CCOC(=O)c1[nH]c2ccc(CCN3C(=O)c4ccccc4C3=O)cc2c1CCN(C)C | 6.26 | 7.54 | 
CN(C)CCc1c(Br)[nH]c2ccc(CC3COC(=O)N3)cc12 (stereo unspecified) | < 5 | 5.86 | 
COC(=O)c1[nH]c2ccc(CCN3C(=O)CNC3=O)cc2c1-c1ccncc1 | < 5 |  | inactive
COC(=O)c1[nH]c2ccc(CN3C(=O)CNC3=O)cc2c1CCN(C)C | 5.15 | 5.41 | 
CCOC(=O)c1[nH]c2ccc(CCC3NC(=O)N(C)C3=O)cc2c1CCN(C)C (stereo unspecified) | 6.2 | 7.3 | 
CC(C)OC(=O)c1[nH]c2ccc(CCN3C(=O)NC(C)(C)C3=O)cc2c1-c1ccncc1 | < 5 | 5.25 | 
CCOC(=O)c1[nH]c2ccc(CCN3C(=O)CCC3=O)cc2c1CCN(C)C | 6.3 | 6.78 | 
CC(C)OC(=O)c1[nH]c2ccc(CN3C(=O)NC(C)(C)C3=O)cc2c1CCN(C)C | 5.62 | 5.62 | 
CN(C)CCc1c(C(=O)OCc2ccccc2)[nH]c2ccc(CCN3C(=O)CNC3=O)cc12 | 7.3 | 7.91 | 
CCOC(=O)c1[nH]c2ccc(CCN3C(=O)CNC3=O)cc2c1C1CCN(C)CC1 | < 5 | < 5 | 
CCOC(=O)c1[nH]c2ccc(CCN3C(=O)CNC3=O)cc2c1C1=CCN(C)CC1 | < 5 | 5.88 | 
COC(=O)c1[nH]c2ccc(CCN3CCOC3=O)cc2c1CCN(C)C | < 5 | 6 | 
CCOC(=O)c1[nH]c2ccc(CCN3C(=O)NC(C)(C)C3=O)cc2c1CCN(C)C | 5.23 | 7.34 | 

SMILES | pKB [1] | pKB [2] | pKB [3]
CN(C)CCc1c(C#N)[nH]c2ccc(CC3COC(=O)N3)cc12 (stereo unspecified) | 4.6 | 4.8 | 
COC(=O)c1[nH]c2ccc(CCN3C(=O)NC(C)(C)C3=O)cc2c1CCN(C)C | 5.02 | 6.88 | 
COC(=O)c1[nH]c2ccc(CCC3COC(=O)N3)cc2c1CCN(C)C (stereo unspecified) | 5.88 | 6.61 | 
CCOC(=O)c1[nH]c2ccc(CN3C(=O)CNC3=O)cc2c1CCN(C)C | 5.86 | 5.32 | 
CN(C)CCc1c(C(N)=O)[nH]c2ccc(CC3COC(=O)N3)cc12 (stereo unspecified) | < 4.5 | 4.75 | 
CCOC(=O)c1[nH]c2ccc(CCN3C(=O)c4ccccc4C3=O)cc2c1C1=CCN(C)CC1 | 5.02 | 6.42 | 
COC(=O)c1[nH]c2ccc(CN3C(=O)NC(C)(C)C3=O)cc2c1CCN(C)C | 5.03 | 6.45 | 
CC(C)OC(=O)c1[nH]c2ccc(CCN3C(=O)NC(C)(C)C3=O)cc2c1CCN(C)C | 5.8 | 6.82 | 
CN(C)CCc1c(C(=O)OC2CCCCC2)[nH]c2ccc(CCN3C(=O)NC(C)(C)C3=O)cc12 | 4.77 | 5.95 | 
CCOC(=O)c1[nH]c2ccc(CCN3CCCC3=O)cc2c1CCN(C)C | 5.5 | 6.1 | 
CCOC(=O)c1[nH]c2ccc(CCN3C(=O)CNC3=O)cc2c1-c1ccncc1 | < 5 | 5.29 | 
CC(C)OC(=O)c1[nH]c2ccc(CCN3C(=O)CNC3=O)cc2c1CCN(C)C | 6.57 | 6.85 | 
COC(=O)c1[nH]c2ccc(CCN3C(=O)CNC3=O)cc2c1CCN(C)C | < 5 | 6.97 | 
CCOC(=O)c1[nH]c2ccc(CC3COC(=O)N3)cc2c1CCN(C)C (stereo unspecified) | 5.66 | 6.12 | 
COC(=O)c1[nH]c2ccc(CCN3C(=O)c4ccccc4C3=O)cc2c1CCN(C)C | 5.66 | 7.39 | 
CCOC(=O)c1[nH]c2ccc(CCN3C(=O)CSC3=O)cc2c1CCN(C)C | 7.56 | 7.72 | 
